Laboratory results published in ChEMBL document CHEMBL1122643, “Alpha-adrenoreceptor reagents. 2. Effects of modification of the 1,4-benzodioxan ring system on alpha-adrenoreceptor activity” (J Med Chem, 1984).
Activity calls are given as the source filed them. No cut-off for these calls is given here.

Key:
[1] = target: T1, Adrenergic receptor alpha-1 (Rattus norvegicus) (UniProt P15823+P23944+P43140); assay: Agonism in vitro at Alpha-1 adrenoceptor determined in rat anococcygeus preparation.; assay type: functional
Summary of the method: (§1)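 Isolated tissue agonist test, potency compared directly with the standard in the same experiment. Standard dose-response curves were run before and after the test compound's curve. Rat anococcygeus (male Sprague-Dawley, 200-250 g; Krebs, 30 °C, 95% O2/5% CO2) was compared with phenylephrine. Field-stimulated mouse vas deferens (0.1 Hz, Mg-free Krebs, 30 °C) was compared with clonidine.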

[2] = target: T2, Alpha-2 adrenergic receptor (Mus musculus) (UniProt P30545+Q01338+Q01337); assay: Ability to antagonize the inhibitory effect of clonidine on the mouse vas deferens is the presynaptic alpha-2 adrenergic receptor antagonist potency relative to idazoxan = 1.; assay type: functional, tissue-based
Summary of the method: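 Male adult mouse vasa deferentia (MFI >30 g), 0.5 g initial tension, Mg-free Krebs, 30 °C, 95% O2/5% CO2. Field stimulation at 0.1 Hz, 3-ms pulses, 100-140 V set to give ~100-mg twitch, recorded isometrically.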

[3] = target: T1, Adrenergic receptor alpha-1 (Rattus norvegicus); assay: In vitro inhibition of the contractile effect of phenylephrine on the isolated rat anococcygeus; potency relative to idazoxan; Inactive.; assay type: functional
[4] = target: T2, Alpha-2 adrenergic receptor (Mus musculus); assay: Presynaptic alpha-2 adrenergic receptor agonistic activity in mouse vas deferens relative to clonidine; assay type: functional, tissue-based; summary of the method: as §1
[5] = target: T1, Adrenergic receptor alpha-1 (Rattus norvegicus); assay: Agonism at Alpha-1 adrenoceptor determined in rat anococcygeus preparation; Inactive.; assay type: functional; summary of the method: as §1
[6] = target: T2, Alpha-2 adrenergic receptor (Mus musculus); assay: Presynaptic alpha-2 adrenergic receptor from mouse vas deferens agonistic activity relative to clonidine = 1.; assay type: functional, tissue-based; summary of the method: as §1
[7] = target: T1, Adrenergic receptor alpha-1 (Rattus norvegicus); assay: In vitro inhibition of the contractile effect of phenylephrine on the isolated rat anococcygeus; potency relative to idazoxan.; assay type: functional
[8] = Selectivity between pre- and post-synaptic sites of action.; assay type: functional
[9] = target: T3, Alpha-2 adrenergic receptor (Mus musculus, UniProt P30545+Q01338+Q01337); assay: Alpha-2 adrenergic receptor […] in mouse vas deferens relative to clonidine; assay type: functional, tissue-based; summary of the method: as §1
T3 sequence (P30545 whole entry): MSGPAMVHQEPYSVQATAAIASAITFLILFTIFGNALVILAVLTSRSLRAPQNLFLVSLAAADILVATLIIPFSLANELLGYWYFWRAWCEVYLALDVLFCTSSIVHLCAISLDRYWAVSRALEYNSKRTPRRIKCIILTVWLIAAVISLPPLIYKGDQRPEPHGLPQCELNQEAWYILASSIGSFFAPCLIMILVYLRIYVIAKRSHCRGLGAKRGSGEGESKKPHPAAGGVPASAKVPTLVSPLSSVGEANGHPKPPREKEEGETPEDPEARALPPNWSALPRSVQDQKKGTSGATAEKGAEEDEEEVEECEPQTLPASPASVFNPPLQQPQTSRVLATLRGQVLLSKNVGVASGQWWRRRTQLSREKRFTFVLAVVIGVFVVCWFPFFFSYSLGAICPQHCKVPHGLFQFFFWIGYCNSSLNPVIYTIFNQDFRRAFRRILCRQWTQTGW
T3 sequence (Q01338 whole entry): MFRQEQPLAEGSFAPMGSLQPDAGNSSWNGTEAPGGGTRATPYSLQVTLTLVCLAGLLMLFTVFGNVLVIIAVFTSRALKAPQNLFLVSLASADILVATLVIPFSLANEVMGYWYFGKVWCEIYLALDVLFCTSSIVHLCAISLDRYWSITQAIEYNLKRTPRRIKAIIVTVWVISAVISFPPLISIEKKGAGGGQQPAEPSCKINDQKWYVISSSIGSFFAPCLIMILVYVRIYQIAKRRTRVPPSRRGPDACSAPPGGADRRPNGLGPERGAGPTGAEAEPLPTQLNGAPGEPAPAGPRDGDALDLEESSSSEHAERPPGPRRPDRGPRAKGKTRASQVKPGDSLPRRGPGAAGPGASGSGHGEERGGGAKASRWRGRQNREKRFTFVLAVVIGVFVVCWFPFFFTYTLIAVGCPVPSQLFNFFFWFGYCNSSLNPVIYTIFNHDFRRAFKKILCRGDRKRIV
T3 sequence (Q01337 whole entry): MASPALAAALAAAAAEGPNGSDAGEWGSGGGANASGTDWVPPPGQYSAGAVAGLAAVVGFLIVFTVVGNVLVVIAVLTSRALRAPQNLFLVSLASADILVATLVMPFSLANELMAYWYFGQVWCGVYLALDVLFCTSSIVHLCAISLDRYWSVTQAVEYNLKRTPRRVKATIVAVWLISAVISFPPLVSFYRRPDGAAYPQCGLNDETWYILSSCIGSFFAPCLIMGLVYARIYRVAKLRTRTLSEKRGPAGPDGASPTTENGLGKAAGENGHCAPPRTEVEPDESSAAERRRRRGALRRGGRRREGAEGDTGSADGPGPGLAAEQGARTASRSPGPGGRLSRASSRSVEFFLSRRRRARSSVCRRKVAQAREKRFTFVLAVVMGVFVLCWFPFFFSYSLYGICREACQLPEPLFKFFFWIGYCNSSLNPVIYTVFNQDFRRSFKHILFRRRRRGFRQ

Structure (SMILES) | Agonist potency [1] | Antagonist potency [2] | Antagonist potency [3] | Agonist potency [4] | Agonist potency [5] | Agonist potency [6] | Antagonist potency [7] | Ratio [8] | pA2 [9]
Oc1ccc2c(c1)OC(C1=NCCN1)C2 (configuration not stated) | 1.5 | 0.04 | inactive | 0.02 |  |  |  |  | 
Cc1ccc2c(c1)CC(C1=NCCN1)O2 (configuration not stated) |  | 1 |  |  | inactive | inactive | 2.25 | 0.44 | 
COc1cccc2c1OC(C1=NCCN1)C2 (configuration not stated) | 0.3 | 0.07 | inactive |  |  | inactive |  |  | 
CC(=O)c1ccc2c(c1)CC(C1=NCCN1)O2 (configuration not stated) | 0.02 | 0.003 | inactive |  |  | inactive |  |  | 
Clc1ccc2c(c1Cl)OC(C1=NCCN1)C2 (configuration not stated) | 0.001 | 0.12 | inactive | 0.03 |  |  |  |  | 
Cl.c1ccc2c(c1)CC(C1=NCCN1)O2 (configuration not stated) | 0.01 | 1.7 |  |  |  | inactive | 0.16 | 10.6 | 8.35
Cc1cccc2c1OC(C1=NCCN1)C2.Cl (configuration not stated) |  | 1.6 |  |  | inactive | inactive | 0.67 | 2.4 | 8.22
Cc1ccc(C)c2c1CC(C1=NCCN1)O2 (configuration not stated) | 0.5 | 0.03 | inactive | 0.14 |  |  |  |  | 
c1ccc2oc(C3=NCCN3)cc2c1 | < 0.001 | 0.01 |  | < 0.0003 |  |  |  |  | 
c1ccc2c(c1)CC(C1=NCCN1)CO2 (configuration not stated) |  | 0.01 |  |  | inactive | inactive | 1 | 0.01 | 
Brc1ccc2c(c1)CC(C1=NCCN1)O2 (configuration not stated) | 0.026 | 0.2 | inactive | < 0.001 |  |  |  |  | 
c1ccc2sc(C3=NCCN3)cc2c1 |  | 0.001 |  |  | inactive | inactive | 0.05 | 0.02 | 
c1ccc(CCC2(C3=NCCN3)Cc3ccccc3O2)cc1 (configuration not stated) |  | 0.07 |  |  | inactive | inactive | 0.07 | 1 | 
CC1c2ccccc2OC1C1=NCCN1 (configuration not stated) |  | 0.03 |  |  | inactive | inactive | 0.1 | 0.3 | 
Oc1cccc2c1OC(C1=NCCN1)C2 (configuration not stated) | 0.24 | 0.04 | inactive |  |  | inactive |  |  | 
Oc1ccc2c(c1)CC(C1=NCCN1)O2 (configuration not stated) | 0.25 | 0.02 | inactive | 0.02 |  |  |  |  | 
Cc1ccc2c(c1)OC(C1=NCCN1)C2 (configuration not stated) |  | 0.46 |  |  | inactive | inactive | 2.25 | 0.2 | 
CC1(C2=NCCN2)Oc2ccccc2O1 | 0.05 | 0.001 |  |  |  | inactive | 0.01 | 0.1 | 
Cc1cc(C)c2c(c1)CC(C1=NCCN1)O2 (configuration not stated) | 0.03 | 0.3 | inactive |  |  | inactive |  |  | 
c1ccc2c(c1)OC(C1=NCCN1)O2 | 0.005 | 0.001 | inactive |  |  | inactive |  |  | 
Clc1cc(Cl)c2c(c1)CC(C1=NCCN1)O2 (configuration not stated) | 0.14 | 0.06 | inactive | < 0.0001 |  |  |  |  | 
c1ccc2c(c1)OCCC(C1=NCCN1)O2 (configuration not stated) | < 0.0005 | 0.04 | inactive |  |  | inactive |  |  | 
Clc1cccc2c1CC(C1=NCCN1)O2 (configuration not stated) | 1 | 2 | inactive |  |  | inactive |  |  | 
Cl.Clc1cccc2c1OC(C1=NCCN1)C2 (configuration not stated) |  | 0.64 |  |  | inactive | inactive | 1 | 0.64 | 7.64
Cc1cc2c(cc1C)OC(C1=NCCN1)C2 (configuration not stated) |  | 0.7 |  |  | inactive | inactive | 0.9 | 0.8 | 
Fc1ccc2c(c1)CC(C1=NCCN1)O2 (configuration not stated) |  | 1.07 |  |  | inactive | inactive | 5.6 | 0.2 | 
COc1ccc2c(c1)OC(C1=NCCN1)C2 (configuration not stated) |  | 0.07 |  |  | inactive | inactive | 0.35 | 0.2 | 
c1ccc2c(c1)CCC(C1=NCCN1)O2 (configuration not stated) |  | 0.01 |  |  | inactive | inactive | 1 | 0.01 | 
c1ccc2c(c1)CC(C1=NCCN1)S2 (configuration not stated) |  | 0.1 |  | 0.001 | inactive |  | 0.69 | 0.14 | 
Cc1cccc2c1CC(C1=NCCN1)O2 (configuration not stated) | 1.3 | 0.1 | inactive | 0.2 |  |  |  |  | 
